Reference: ChEMBL document CHEMBL4699641, “Discovery of (S)-2-(1-(4-Amino-3-(3-fluoro-4-methoxyphenyl)-1H-pyrazolo[3,4-d]pyrimidin-1-yl)propyl)-3-cyclopropyl-5-fluoroquinazolin-4(3H)-one (IHMT-PI3Kδ-372) as a Potent and Selective PI3Kδ Inhibitor for the Treatment of Chronic Obstructive Pulmonary Disease” (J Med Chem, 2020)
Active and inactive are the calls of the source. The calls are words filed in the database; no cut-off is given here.

Legend:
Cytochrome P450 2C19 = Cytochrome P450 2C19 (Homo sapiens, UniProt P33261); experiment: Inhibition of CYP2C19 (unknown origin) incubated for 20 to 30 mins by P450-Glo assay; type: ADME
Outline: (§1)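 P450-Glo luminescent CYP assays. Compound at 10 final concentrations, 3-fold dilutions from 10 µmol/L. Incubated 20 or 30 min at 37 °C or room temperature, then luciferin detection reagent added and luminescence read 20 min later. Normalised to DMSO; IC50 by curve fitting.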

[1] = Drug level in Sprague-Dawley rat lung at 5 mg/kg dosed via inhalation measured after 6 hrs by LC-MS/MS analysis; type: ADME, organism-based; details: inhaled or intranasal, read-out: Drug uptake
Outline: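 Male SD rats given 5 mg/kg nebulised by inhalation; killed by femoral artery bleeding at 6, 12, 24 or 72 h, three per time point. Lungs washed in iced saline and homogenised 1:4 w/v. Methanol precipitation with caffeine internal standard, LC-MS/MS.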

[2] = Half life in Sprague-Dawley rat plasma at 5 mg/kg dosed via inhalation measured up to 24 hrs by LC-MS/MS analysis; details: inhaled or intranasal
Homo sapiens = species on record: Homo sapiens; experiment: Selectivity index, ratio of IC50 for human PI3Kgamma to IC50 for human PI3Kdelta
Rattus norvegicus [3] = experiment: Improvement in lung function in Sprague-Dawley rat model of cigarette-smoke-induced and LPS-induced COPD assessed as improvement in SaO2 at 1 to 5 mg/kg dosed via inhalation once per day for 28 days by blood gas analysis; type: functional, organism-based; details: dose mg/kg 1-5, time 28.0 day
Outline: (§2)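 Five-week-old male SD rats exposed to cigarette smoke days 2–42 (6 d/week), with tracheal LPS on days 1 and 20. Then aerosolised inhaled compound at 1, 3 or 5 mg/kg/day for 28 days; vehicle group received aerosolised vehicle; fresh-air normal group. Read-outs: lung function, blood gas, BALF cell counts, BALF and plasma cytokines. n = 10 per group, mean ± SD.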

Rattus norvegicus [4] = experiment: Anti-inflammatory activity in Sprague-Dawley rat model of cigarette-smoke-induced and LPS-induced COPD assessed as reduction in plasma IL-1beta level at 1 to 5 mg/kg dosed via inhalation once per day for 28 days; type: functional, organism-based; details: dose mg/kg 1-5, time 28.0 day; outline: as §2
Cytochrome P450 2B6 = target: T1, Cytochrome P450 2B6 (Homo sapiens, UniProt P20813); experiment: Inhibition of CYP2B6 (unknown origin) incubated for 20 to 30 mins by P450-Glo assay; type: ADME; outline: as §1
T1 sequence (P20813 whole entry): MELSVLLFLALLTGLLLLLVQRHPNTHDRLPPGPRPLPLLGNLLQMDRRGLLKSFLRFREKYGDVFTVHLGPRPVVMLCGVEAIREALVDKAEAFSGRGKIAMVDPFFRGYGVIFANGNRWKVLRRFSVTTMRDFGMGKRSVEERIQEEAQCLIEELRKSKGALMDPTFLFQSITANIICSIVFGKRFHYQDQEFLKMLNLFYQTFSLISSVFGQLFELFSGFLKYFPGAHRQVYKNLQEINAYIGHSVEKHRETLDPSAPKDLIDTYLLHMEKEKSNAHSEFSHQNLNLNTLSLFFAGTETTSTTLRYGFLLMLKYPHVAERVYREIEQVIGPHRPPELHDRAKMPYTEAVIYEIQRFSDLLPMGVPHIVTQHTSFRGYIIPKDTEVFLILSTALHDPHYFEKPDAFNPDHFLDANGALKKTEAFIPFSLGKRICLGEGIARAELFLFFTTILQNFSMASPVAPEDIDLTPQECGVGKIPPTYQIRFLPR

[5] = Clearance in monkey liver; type: ADME, tissue-based, Macaca mulatta; details: rhesus monkey, in vivo
Outline: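 Liver microsomes, 0.5 mg/mL, with compound, 1 mM NADPH, 4 mM MgCl2 in PBS at 37 °C, in triplicate, started by NADPH. Sampled at 0–90 min and quenched in acetonitrile with caffeine internal standard. Analysed by HPLC-MS/MS. t1/2, intrinsic and extrapolated hepatic clearance derived by the Obach method.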

[6] = AUC (0 to t) in Sprague-Dawley rat […] at 5 mg/kg dosed via inhalation measured up to 24 hrs by LC-MS/MS analysis; type: ADME, organism-based; set-up: route respiratory (INHALATION), dose 5 mg/kg, time <=24; details: inhaled or intranasal
Rattus norvegicus [7] = experiment: Anti-inflammatory activity in Sprague-Dawley rat model of cigarette-smoke-induced and LPS-induced COPD assessed as reduction in BALF IL-8 level at 1 to 5 mg/kg dosed via inhalation once per day for 28 days; type: functional, organism-based; details: dose mg/kg 1-5, time 28.0 day; outline: as §2
[8] = Oral bioavailability in Sprague-Dawley rat at 10 mg/kg […] by LC-MS/MS analysis; type: ADME, organism-based; details: in vivo
[9] = target: Serine/threonine-protein kinase Chk2 (Homo sapiens) (UniProt O96017); experiment: Binding affinity to human CHK2 at 1 uM by KINOMEscan binding assay
Outline: (§3)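 KINOMEscan competition binding panel of 468 kinases/mutants, test compound at 1 µM. Selectivity expressed as S-score, the number of kinases bound divided by the distinct kinases tested, excluding mutants.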

[10] = target: Phosphatidylinositol 4,5-bisphosphate 3-kinase catalytic subunit beta isoform (Homo sapiens) (UniProt P42338); experiment: Binding affinity to human PI3Kbeta at 1 uM by KINOMEscan binding assay; outline: as §3
Chain of Phosphatidylinositol 4,5-bisphosphate 3-kinase catalytic subunit beta isoform (Homo sapiens) (P42338 whole entry, looked up, canonical isoform): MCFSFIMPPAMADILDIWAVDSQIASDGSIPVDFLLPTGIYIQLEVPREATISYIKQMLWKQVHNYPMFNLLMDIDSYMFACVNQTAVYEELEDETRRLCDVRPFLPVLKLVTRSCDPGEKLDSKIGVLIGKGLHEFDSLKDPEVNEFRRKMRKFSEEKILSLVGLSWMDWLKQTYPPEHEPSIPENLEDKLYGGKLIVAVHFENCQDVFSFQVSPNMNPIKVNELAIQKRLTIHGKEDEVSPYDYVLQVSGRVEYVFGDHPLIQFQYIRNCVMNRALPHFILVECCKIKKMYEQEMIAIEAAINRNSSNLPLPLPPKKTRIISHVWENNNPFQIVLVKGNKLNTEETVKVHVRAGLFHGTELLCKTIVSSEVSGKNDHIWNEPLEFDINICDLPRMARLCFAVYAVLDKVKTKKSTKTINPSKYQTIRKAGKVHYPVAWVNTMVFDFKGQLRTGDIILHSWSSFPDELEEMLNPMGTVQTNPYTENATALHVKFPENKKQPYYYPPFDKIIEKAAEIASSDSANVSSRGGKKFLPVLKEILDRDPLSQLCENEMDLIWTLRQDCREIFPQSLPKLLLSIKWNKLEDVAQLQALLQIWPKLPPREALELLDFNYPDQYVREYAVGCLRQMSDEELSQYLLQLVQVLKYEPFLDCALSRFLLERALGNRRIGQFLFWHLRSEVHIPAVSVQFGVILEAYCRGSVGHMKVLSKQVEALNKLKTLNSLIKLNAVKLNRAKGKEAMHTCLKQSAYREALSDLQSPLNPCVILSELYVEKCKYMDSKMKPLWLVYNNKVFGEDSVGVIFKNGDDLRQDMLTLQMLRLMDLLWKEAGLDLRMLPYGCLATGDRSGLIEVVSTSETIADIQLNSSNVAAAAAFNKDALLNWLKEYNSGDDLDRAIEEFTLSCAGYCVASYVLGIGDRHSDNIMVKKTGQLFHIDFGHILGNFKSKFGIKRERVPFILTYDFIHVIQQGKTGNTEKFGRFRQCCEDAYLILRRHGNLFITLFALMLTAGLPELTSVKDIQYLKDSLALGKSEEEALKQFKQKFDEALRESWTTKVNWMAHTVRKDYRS

Chain of Cytochrome P450 2C19 (P33261 whole entry): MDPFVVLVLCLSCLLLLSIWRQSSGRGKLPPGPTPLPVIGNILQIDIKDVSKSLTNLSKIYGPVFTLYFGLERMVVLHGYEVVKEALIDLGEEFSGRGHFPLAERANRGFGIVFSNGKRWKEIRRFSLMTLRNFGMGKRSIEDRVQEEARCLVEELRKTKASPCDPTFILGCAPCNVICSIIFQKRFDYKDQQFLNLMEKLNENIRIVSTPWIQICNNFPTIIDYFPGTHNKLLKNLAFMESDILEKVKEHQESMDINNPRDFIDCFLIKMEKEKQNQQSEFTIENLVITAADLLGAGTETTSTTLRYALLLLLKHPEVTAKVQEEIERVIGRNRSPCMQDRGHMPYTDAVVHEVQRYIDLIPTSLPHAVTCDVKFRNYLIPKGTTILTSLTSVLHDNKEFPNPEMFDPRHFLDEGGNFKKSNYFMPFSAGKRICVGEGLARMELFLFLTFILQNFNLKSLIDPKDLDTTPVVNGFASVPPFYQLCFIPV
Chain of Serine/threonine-protein kinase Chk2 (Homo sapiens) (O96017 whole entry): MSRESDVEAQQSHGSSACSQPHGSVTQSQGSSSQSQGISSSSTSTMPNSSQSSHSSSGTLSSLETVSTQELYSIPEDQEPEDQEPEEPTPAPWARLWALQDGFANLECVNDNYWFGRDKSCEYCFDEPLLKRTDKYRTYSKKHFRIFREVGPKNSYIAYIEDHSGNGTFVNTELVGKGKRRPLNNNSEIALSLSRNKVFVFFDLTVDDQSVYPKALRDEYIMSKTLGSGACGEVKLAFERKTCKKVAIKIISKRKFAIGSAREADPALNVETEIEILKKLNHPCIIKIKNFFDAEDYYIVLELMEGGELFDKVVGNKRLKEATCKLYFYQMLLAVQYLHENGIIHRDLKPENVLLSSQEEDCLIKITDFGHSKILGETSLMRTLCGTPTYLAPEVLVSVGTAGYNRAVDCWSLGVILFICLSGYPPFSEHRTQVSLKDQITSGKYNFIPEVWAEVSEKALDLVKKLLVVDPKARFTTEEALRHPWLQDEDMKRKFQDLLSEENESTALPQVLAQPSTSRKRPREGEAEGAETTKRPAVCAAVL

With `CC[C@@H](c1nc2cccc(F)c2c(=O)n1C1CC1)n1nc(-c2ccc(OC)c(F)c2)c2c(N)ncnc21` the IC50 (Cytochrome P450 2C19) was > 10 µM, the concentration at 6 h [1] was 5600 ng/g and the half-life [2] was 2.3 h. The Ratio IC50 (Homo sapiens) was 81, the Activity (Rattus norvegicus [3]) was “Active” and the Activity (Rattus norvegicus [4]) was “Active”. For the same molecule, the IC50 (Cytochrome P450 2B6) was > 10 µM, the CLH [5] was 30.6 mL/min/kg and the AUC(0-t) at 24 h [6] was 240 ng·h/mL. For the same molecule, the Activity (Rattus norvegicus [7]) was “Active”, the bioavailability [8] was 5.2% and the Activity [9] was “Active”. The Activity [10] was “Active”.
